For data set [1], the system named is Mus musculus. Put plainly: Antihyperalgesic activity Swiss albino mouse […] assessed as licking latency time at 30 mg/kg, po after 15 mins by hot plate test (reference value: 17.4 +/- 1.2 secs). The format is functional. A digest of the protocol:
(§1)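 Hot plate at 52.5 ± 0.1 °C in non-diabetic male Swiss mice. Latency to licking of fore or hind paws was timed before dosing and every 15 min up to 60 min after oral dosing. Mice with pretest latencies below 12 s or above 18 s were excluded. Cut-off was 45 s.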

The test system of data set [2] is Rattus norvegicus. Put plainly: Antinociceptive activity in Sprague-Dawley rat mononeuropathy pain model assessed as increase in injured paw pressure at 30 mg/kg, po after 15 mins by paw pressure test relative to non-treated control. The data set is classed as functional. In outline:
(§2)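 Chronic constriction injury: loose ligatures placed on the common sciatic nerve under chloral hydrate; contralateral sham dissection. Tested 14 days after surgery. Paw pressure applied at 32 g/s; threshold taken as the force causing the first struggle; cut-off 250 g; pretest outliers (<40 g or >75 g) excluded. Oral dosing in 10 ml/kg; read at 15, 30 and 45 min; compared with a CMC-treated group.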

For data set [3], the system named is Rattus norvegicus. Put plainly: Toxicity in Sprague-Dawley rat mononeuropathy pain model assessed as effect on contralateral paw pressure at 30 mg/kg, po after 15 mins by paw pressure test. The format is organism-based. To be noted: in vivo, 0.25 h. Details: dose 30 mg/kg, route oral. A digest of the protocol: (§3)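 Same sciatic-ligation rat model, 14 days after surgery. Threshold measured on the non-operated contralateral hind paw by analgesimeter at 32 g/s; first-struggle endpoint; 250 g cut-off; pretest rats outside 40–75 g rejected. Compound given po in 10 ml/kg; readings at 15, 30 and 45 min.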

The test system of data set [4] is Mus musculus. Nature of the data set: Anticonvulsant activity in Swiss albino mouse […] assessed as protection against intraperitoneally administered pentylenetetrazol-induced seizures at 30 mg/kg, po after 30 mins. The format is functional. A digest of the protocol: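 Male Swiss albino mice. Compounds given po and PTZ 90 mg/kg injected 30 min later; PTZ was dissolved in 0.9% NaCl saline. Clonic generalized convulsions were recorded over 30 min. Each value is the mean of 10 mice. The methods give the PTZ route as s.c. and the table footnote gives it as ip.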

Data set [5] relates to Mus musculus. Nature of the data set: Antihyperalgesic activity Swiss albino mouse […] assessed as licking latency time at 30 mg/kg, po after 30 mins by hot plate test (reference value: 17.4 +/- 1.2 secs). The format is functional. A digest of the protocol:
as §1

In data set [6] the test system is Mus musculus. Put plainly: Antihyperalgesic activity Swiss albino mouse […] assessed as licking latency time at 30 mg/kg, po after 60 mins by hot plate test (reference value: 17.4 +/- 1.2 secs). The format is functional. In outline: as §1
Data set [7] concerns Rattus norvegicus. Nature of the data set: Toxicity in Sprague-Dawley rat mononeuropathy pain model assessed as effect on contralateral paw pressure at 30 mg/kg, po after 45 mins by paw pressure test. The data set is classed as organism-based. Details: dose 30 mg/kg, route oral. To be noted: in vivo, 0.75 h. In outline: as §3
For data set [8], the system named is Rattus norvegicus. Put plainly: Antinociceptive activity in Sprague-Dawley rat mononeuropathy pain model assessed as increase in injured paw pressure at 30 mg/kg, po after 45 mins by paw pressure test relative to non-treated control. The format is functional. In outline: as §2
Data set [9] has as its system Rattus norvegicus. Nature of the data set: Toxicity in Sprague-Dawley rat mononeuropathy pain model assessed as effect on contralateral paw pressure at 100 mg/kg, po after 30 mins by paw pressure test. The format is organism-based. Details: dose 100 mg/kg, route oral. To be noted: in vivo, 0.5 h. In outline: as §3
Data set [10] has as its system Mus musculus. Put plainly: Antihyperalgesic activity against streptozotocin-induced hyperalgesia in Swiss albino mouse […] assessed as licking latency time at 30 mg/kg, po after 45 mins by hot plate test (reference value: 10.6 +/- 0.7 secs). The format is functional.
In data set [11] the test system is Mus musculus. Put plainly: Antihyperalgesic activity against streptozotocin-induced hyperalgesia in Swiss albino mouse […] assessed as licking latency time at 30 mg/kg, po after 30 mins by hot plate test (reference value: 10.6 +/- 0.7 secs). The format is functional.
In data set [12] the test system is Mus musculus. Put plainly: Antihyperalgesic activity against streptozotocin-induced hyperalgesia in Swiss albino mouse […] assessed as licking latency time at 30 mg/kg, po after 60 mins by hot plate test (reference value: 10.6 +/- 0.7 secs). The format is functional.
For data set [13], the system named is Rattus norvegicus. Nature of the data set: Antinociceptive activity in Sprague-Dawley rat mononeuropathy pain model assessed as increase in injured paw pressure at 100 mg/kg, po after 45 mins by paw pressure test relative to non-treated control. The format is functional. In outline:
as §2

Data set [14] deals with Rattus norvegicus. Nature of the data set: Antinociceptive activity in Sprague-Dawley rat mononeuropathy pain model assessed as increase in injured paw pressure at 100 mg/kg, po after 15 mins by paw pressure test relative to non-treated control. The data set is classed as functional. A digest of the protocol: as §2
Data set [15] has as its system Mus musculus. Nature of the data set: Analgesic activity in Swiss albino mouse abdominal constriction model assessed as decrease in number of acetic acid-induced writhing at 30 to 60 mg/kg, po after 30 mins. The format is functional, organism-based. The conditions noted are these: Abdomen. In outline: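 Male Swiss albino mice (23–30 g). Compounds given po in 1% CMC vehicle 30 min before the test. Acetic acid 0.6% injected i.p. at 10 ml/kg. Stretching movements were counted for 10 min, starting 5 min after the acetic acid injection. 8–15 mice per group.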

The test system of data set [16] is Mus musculus. Nature of the data set: Antihyperalgesic activity Swiss albino mouse […] assessed as licking latency time at 30 mg/kg, po after 45 mins by hot plate test (reference value: 17.4 +/- 1.2 secs). The format is functional. A digest of the protocol:
as §1

Data set [17] deals with Rattus norvegicus. Nature of the data set: Antinociceptive activity in Sprague-Dawley rat mononeuropathy pain model assessed as increase in injured paw pressure at 100 mg/kg, po after 30 mins by paw pressure test relative to non-treated control. The format is functional. In outline: as §2
Data set [18] deals with Mus musculus. Nature of the data set: Anxiolytic-like activity in Swiss albino mouse at 30 mg/kg, po after 30 mins by light/dark box test. Details: dose 30 mg/kg. The data set is classed as functional, organism-based. In outline:
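Male Swiss mice tested in a two-compartment light/dark box. Transfers between compartments and time spent in the lit side recorded. Compound given po 30 min before testing, in 10 ml/kg; flumazenil given i.p. for antagonism; 8 mice per group.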

Data set [19] deals with Rattus norvegicus. Put plainly: Toxicity in Sprague-Dawley rat mononeuropathy pain model assessed as effect on contralateral paw pressure at 30 mg/kg, po after 30 mins by paw pressure test. To be noted: in vivo, 0.5 h. The format is organism-based. Details: dose 30 mg/kg, route oral. A digest of the protocol: as §3
The test system of data set [20] is Rattus norvegicus. Put plainly: Toxicity in Sprague-Dawley rat mononeuropathy pain model assessed as effect on contralateral paw pressure at 100 mg/kg, po after 45 mins by paw pressure test. The format is organism-based. Details: dose 100 mg/kg, route oral. The conditions noted are these: in vivo, 0.75 h. A digest of the protocol:
as §3

Data set [21] deals with Rattus norvegicus. Nature of the data set: Toxicity in Sprague-Dawley rat mononeuropathy pain model assessed as effect on contralateral paw pressure at 100 mg/kg, po after 15 mins by paw pressure test. The format is organism-based. Details: dose 100 mg/kg, route oral. To be noted: in vivo, 0.25 h. A digest of the protocol: as §3
The species named for data set [22] is Bos taurus. Put plainly: Displacement of [3H]Ro151788 from GABA(A)/BzR in bovine cerebral cortex membrane at 10 uM. The format is cell membranes. A digest of the protocol:
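Bovine cerebral cortex membranes in 50 mM Tris-citrate pH 7.4; [3H]flumazenil displacement. Compounds first tested at a fixed 10 µM; Ki determined only when inhibition exceeded 80%, using at least six concentrations. Five experiments run in triplicate; IC50 obtained by iterative curve fitting and converted to Ki with the Cheng–Prusoff equation.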

Data set [23] concerns Rattus norvegicus. Put plainly: Antinociceptive activity in Sprague-Dawley rat mononeuropathy pain model assessed as increase in injured paw pressure at 30 mg/kg, po after 30 mins by paw pressure test relative to non-treated control. The data set is classed as functional. A digest of the protocol: as §2
Data set [24] relates to Mus musculus. Nature of the data set: Antihyperalgesic activity against streptozotocin-induced hyperalgesia in Swiss albino mouse […] assessed as licking latency time at 30 mg/kg, po after 15 mins by hot plate test (reference value: 10.6 +/- 0.7 secs). The data set is classed as functional.

Activity calls are given as the source filed them. A value given as a limit tells only on which side of the number the result lay.

`CCCCCOc1ccc2c(c1)n1ncc(I)c1n[n+]2[O-]`: the Time in data set [1] amounted to 18.3 s; in data set [5], 16.7 s; in data set [6] it was 17.5 s; in data set [10] it was 10.4 s; in data set [11] it was 9.8 s; in [12], 9.1 s. For the same compound, the Time came out at 17.1 s in data set [16] and 9.2 s in data set [24]. Besides, the Activity was 35.6 g in data set [2]; 57.3 g in data set [3]; 0% in [4]; 63.1 g in data set [7]; 34.2 g in data set [8]; 61.3 g in [9]. The Activity in data set [13] is on record as 33.9 g; in data set [14], 39.2 g; in [17], 38.4 g; in data set [19], 61.2 g; in data set [20] it was 60.5 g; in [21], 57.4 g. For the same compound, the Activity in [23] came to 37.5 g. Also, the result in [15] was inactive. The outcome in data set [18] was Active. The inhibition in data set [22] is above 80%.

(Values after ChEMBL document CHEMBL2176871, “Development of ligands at γ-aminobutyrric acid type A (GABAA) receptor subtype as new agents for pain relief” (Bioorg Med Chem, 2011).)
